Experimental data from ChEMBL document CHEMBL4043131, “New prodrugs of two pyrimidine acyclic nucleoside phosphonates: Synthesis and antiviral activity” (Bioorg Med Chem, 2017).
The source made the active and inactive calls. The calls are words filed in the database; no cut-off is given here.

Key:
Human alphaherpesvirus 1 [1] = assay: Antiviral activity against wild type Herpes simplex virus 1 KOS infected in HEL cells assessed as inhibition of virus-induced cytopathic effect; type: functional, cell-based; details: Human alphaherpesvirus 1, KOS
Human alphaherpesvirus 2 = assay: Antiviral activity against Herpes simplex virus 2 G infected in HEL cells assessed as inhibition of virus-induced cytopathic effect; type: functional, cell-based; details: Human alphaherpesvirus 2, strain G
Summary of the method: (§1)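 Confluent cell monolayers were infected with 100 CCID50 of virus (1 CCID50 = dose infecting 50% of cultures) and incubated with varying compound concentrations. Cytopathicity was scored once complete in untreated infected controls.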

Human alphaherpesvirus 1 [2] = assay: Antiviral activity against thymidine kinase-deficient ACV-resistant Herpes simplex virus 1 KOS infected in HEL cells assessed as inhibition of virus-induced cytopathic effect; type: functional, cell-based; details: Human alphaherpesvirus 1, KOS
Human alphaherpesvirus 3 [3] = assay: Antiviral activity against wild type thymidine kinase expressing Varicella-Zoster virus Oka infected in HEL cells assessed as inhibition of virus-induced plaque formation; type: functional, cell-based; details: Human alphaherpesvirus 3, Oka
Summary of the method: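 Confluent HEL cultures were inoculated with 20 PFU of VZV and incubated with varying compound concentrations. Plaques were counted once formation was complete in untreated infected controls.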

Human alphaherpesvirus 3 [4] = assay: Antiviral activity against wild type thymidine kinase-deficient Varicella-Zoster virus 07-1 infected in HEL cells assessed as inhibition of virus-induced plaque formation; type: functional, cell-based; details: Human alphaherpesvirus 3, 07-1, HEL
Summary of the method: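 HEL fibroblast monolayers were infected with 20 PFU of VZV and kept with varying compound concentrations. Plaques were counted once formation was complete in untreated infected controls.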

Human betaherpesvirus 5 [5] = assay: Antiviral activity against Human cytomegalovirus AD169 infected in HEL cells assessed as inhibition of virus-induced cytopathic effect; type: functional, cell-based; details: Human betaherpesvirus 5, AD169, HEL; summary of the method: as §1
Human betaherpesvirus 5 [6] = assay: Antiviral activity against Human cytomegalovirus Davis infected in HEL cells assessed as inhibition of virus-induced cytopathic effect; type: functional, cell-based; details: Human betaherpesvirus 5, Davis; summary of the method: as §1
Vaccinia virus = assay: Antiviral activity against Vaccinia virus Lederle infected in HEL cells assessed as inhibition of virus-induced cytopathic effect; type: functional, cell-based; details: Orthopoxvirus vaccinia
HEL = assay: Cytotoxicity against HEL cells assessed as reduction in cell growth after 3 days by coulter counter method; type: cell-based; details: human, hel, 72 h
Summary of the method: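 HEL cells were seeded at 5 × 10³ cells/well and grown for 24 h, then given medium containing graded compound concentrations. After 3 days at 37 °C, cells were counted by Coulter counter.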

[7] = test system: Vesicular stomatitis virus; assay: Antiviral activity against Vesicular stomatitis virus infected in HEL cells assessed as inhibition of virus-induced cytopathic effect; type: functional, cell-based
Coxsackievirus B4 = assay: Antiviral activity against Coxsackie virus B4 infected in human HeLA cells assessed as inhibition of virus-induced cytopathic effect; type: functional, cell-based; summary of the method: as §1
[8] = Antiviral activity against Respiratory syncytial virus A strain long infected in human HeLA cells assessed as inhibition of virus-induced cytopathic effect; type: functional, cell-based; summary of the method: as §1
Human respirovirus 3 = assay: Antiviral activity against Parainfluenza virus 3 infected in African green monkey Vero cells assessed as inhibition of virus-induced cytopathic effect; type: functional; summary of the method: as §1
[9] = test system: Mammalian orthoreovirus 1; assay: Antiviral activity against Reovirus-1 infected in African green monkey Vero cells assessed as inhibition of virus-induced cytopathic effect; type: functional; summary of the method: as §1
Sindbis virus = assay: Antiviral activity against Sindbis virus infected in African green monkey Vero cells assessed as inhibition of virus-induced cytopathic effect; type: functional; summary of the method: as §1
Punta Toro virus = assay: Antiviral activity against Punta Toro virus infected in African green monkey Vero cells assessed as inhibition of virus-induced cytopathic effect; type: functional; summary of the method: as §1
Feline coronavirus = assay: Antiviral activity against Feline coronavirus infected in CRFK cells assessed as inhibition of virus-induced cytopathic effect; type: functional, cell-based
[10] = Selectivity index, ratio of CC50 for HEL cells to EC50 for Human cytomegalovirus AD169 infected in HEL cells; type: toxicity, cell-based; details: read-out: Ratio CC50/EC50
[11] = Selectivity index, ratio of CC50 for HEL cells to EC50 for wild type Herpes simplex virus 1 KOS infected in HEL cells; type: toxicity, cell-based; details: human, read-out: Ratio CC50/EC50
Summary of the method: (§2)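 EC50 is the concentration halving cytopathicity in HEL cells infected with 100 CCID50 HSV. […] Cells were counted by Coulter counter, and CC50 was read from plots of cell number (% of untreated) versus concentration. SI = CC50/EC50.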

[12] = Selectivity index, ratio of CC50 for HEL cells to EC50 for Herpes simplex virus 2 G infected in HEL cells; type: toxicity, cell-based; details: human, read-out: Ratio CC50/EC50; summary of the method: as §2
[13] = Selectivity index, ratio of CC50 for HEL cells to EC50 for thymidine kinase-deficient ACV-resistant Herpes simplex virus 1 KOS infected in HEL cells; type: toxicity, cell-based; details: human, read-out: Ratio CC50/EC50; summary of the method: as §2
[14] = Selectivity index, ratio of CC50 for HEL cells to EC50 for wild type thymidine kinase expressing Varicella-Zoster virus Oka infected in HEL cells; type: toxicity, cell-based; details: human, read-out: Ratio CC50/EC50
[15] = Selectivity index, ratio of CC50 for HEL cells to EC50 for wild type thymidine kinase-deficient Varicella-Zoster virus 07-1 infected in HEL cells; type: toxicity, cell-based; details: human, read-out: Ratio CC50/EC50
[16] = Selectivity index, ratio of CC50 for HEL cells to EC50 for Human cytomegalovirus Davis infected in HEL cells; type: toxicity, cell-based; details: read-out: Ratio CC50/EC50
Influenza A virus = assay: Antiviral activity against Influenza A virus (H1N1) infected in HEL cells assessed as inhibition of virus-induced cytopathic effect; type: functional, cell-based
Influenza A virus H3N2 = assay: Antiviral activity against Influenza A virus H3N2 infected in HEL cells assessed as inhibition of virus-induced cytopathic effect; type: functional, cell-based
Influenza B virus = assay: Antiviral activity against influenza B virus infected in HEL cells assessed as inhibition of virus-induced cytopathic effect; type: functional, cell-based

Compound | EC50 (Human alphaherpesvirus 1 [1]) | EC50 (Human alphaherpesvirus 2) | EC50 (Human alphaherpesvirus 1 [2]) | EC50 (Human alphaherpesvirus 3 [3]) | EC50 (Human alphaherpesvirus 3 [4]) | EC50 (Human betaherpesvirus 5 [5]) | EC50 (Human betaherpesvirus 5 [6]) | EC50 (Vaccinia virus) | Activity [7] | Activity (Coxsackievirus B4) | Activity [8] | Activity (Human respirovirus 3) | Activity [9] | Activity (Sindbis virus) | Activity (Punta Toro virus) | Activity (Feline coronavirus) | selectivity ratio [10] | selectivity ratio [11] | selectivity ratio [12] | selectivity ratio [13] | further results
CCCCCCCCCCCCCCCCCCOCCOP(=O)(O)COCCn1cnc(N)nc1=O | 350 nM | 150 nM | 200 nM | 320 nM | 790 nM | 1120 nM | 240 nM | > 100000 nM | inactive | inactive | inactive | inactive | inactive | inactive | inactive | inactive | 71 to 330 | 226 to 528 | 226 to 528 | 226 to 528 | CC50 (HEL): 79200 nM; selectivity ratio [14]: 100 to 248; selectivity ratio [15]: 100 to 248; selectivity ratio [16]: 71 to 330; Activity (Influenza A virus): inactive; Activity (Influenza A virus H3N2): inactive; Activity (Influenza B virus): inactive
CCOC(=O)[C@H](C)NP(=O)(COCCOc1cc(N)nc(N)n1)N[C@@H](C)C(=O)OCC | 3900 nM | 3460 nM | 6300 nM | 560 nM | 1690 nM | 28400 nM | 17000 nM | 157000 nM | inactive | inactive | inactive | inactive | inactive | inactive | inactive | inactive | ≤ 1 | 4 to 15 | 4 to 15 | 4 to 15 | CC50 (HEL): 25900 nM; selectivity ratio [14]: 15 to 52; selectivity ratio [15]: 15 to 52; selectivity ratio [16]: ≤ 1; Activity (Influenza A virus): inactive; Activity (Influenza A virus H3N2): inactive; Activity (Influenza B virus): inactive
CC(C)(C)C(=O)OCOP(=O)(COCCn1cnc(N)nc1=O)OCOC(=O)C(C)(C)C | 840 nM | 1260 nM | 730 nM | 650 nM | 1320 nM | 3240 nM | 970 nM | 152000 nM | inactive | inactive | inactive | inactive | inactive | inactive | inactive | inactive | 14 to 47 | 37 to 63 | 37 to 63 | 37 to 63 | CC50 (HEL): 46000 nM; selectivity ratio [14]: 35 to 71; selectivity ratio [15]: 35 to 71; selectivity ratio [16]: 14 to 47; Activity (Influenza A virus): inactive; Activity (Influenza A virus H3N2): inactive; Activity (Influenza B virus): inactive
CCCCCCCCCCCCCCCCNC(=O)[C@@H](N)Cc1ccc(OP(=O)(COCCn2cnc(N)nc2=O)Oc2ccc(C[C@H](N)C(=O)NCCCCCCCCCCCCCCCC)cc2)cc1 | 600 nM | 400 nM | 400 nM | 580 nM | 290 nM | 2160 nM | 480 nM | > 100000 nM | inactive | inactive | inactive | inactive | inactive | inactive | inactive | inactive | 13 to 56 | 45 to 68 | 45 to 68 | 45 to 68 | selectivity ratio [14]: 47 to 93; selectivity ratio [15]: 47 to 93; selectivity ratio [16]: 13 to 56; Activity (Influenza A virus): inactive; Activity (Influenza A virus H3N2): inactive; Activity (Influenza B virus): inactive
